Experiments:
[1] = system: Bovine viral diarrhea virus 1; test: Antiviral activity against BVDV infected in bovine MDBK cells after 72 hrs by luciferase reporter gene assay; assay type: functional, organism-based; details: Bovine viral diarrhea virus isolates and strains
[2] = Cytotoxicity against bovine MDBK cells after 3 days by CellTitre-Blue assay; assay type: cell-based, Bos taurus; details: cattle
[3] = system: Hepatitis C virus; test: Antiviral activity against HCV genotype 1b infected in human HuH7 cells after 72 hrs by FRET assay; assay type: functional, organism-based, Hepacivirus hominis; details: Huh-7, 72 h
Procedure, shortened: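 Replicon cells seeded 10K/well, attached overnight; compounds added with 0.5% v/v DMSO vehicle controls, typically 72 h. Alamar blue read first, then cells PBS-rinsed and lysed with reagent holding 150 mM NaCl and 20 μM final EDANS/DABCYL NS3 protease peptide; kinetic fluorescence 340/490 nm. EC₅₀ = concentration halving background-subtracted FRET signal versus DMSO wells.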

[4] = system: Hepatitis C virus; test: Antiviral activity against HCV genotype 1a H77c infected in human HuH7 cells after 72 hrs; details: Huh-7, 72 h

`O=C(Nc1ccc(/C=C/c2ccc(NC(=O)[C@@H]3CCCN3C(=O)c3cc4ccccc4cn3)cc2)cc1)[C@@H]1CCCN1C(=O)c1cc2ccccc2cn1` gave an EC50 [1] greater than 5 µM, a CC50 at 72 h [2] greater than 10 µM and an EC50 [3] of 0.28 µM. It also gave an EC50 [4] of 3.1 µM.

— ChEMBL document CHEMBL3120097, “HCV NS5A replication complex inhibitors. Part 4. Optimization for genotype 1a replicon inhibitory activity” (J Med Chem, 2014)
